# ChEMBL document CHEMBL1165947, “Synthesis and antitumor activity of 2,5-bis(3'-indolyl)-furans and 3,5-bis(3'-indolyl)-isoxazoles, nortopsentin analogues” (Bioorg Med Chem, 2010)
# Legend:
# SK-OV-3 = test: Growth inhibition of human SKOV3 cells; assay type: functional
# How it was run: (§1)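 Values come from the NCI in vitro disease-oriented human tumor cell screen. GI50 is the concentration giving 50% growth inhibition of tumor cells; pGI50 is its −log molar form.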
# A549 = test: Cytotoxicity against human A549 cells after 4 days by modified propidium iodide staining-based fluorescence assay; assay type: functional, cell-based; details: A549, 96 h
# How it was run: (§2)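 Cells cultured in RPMI 1640 with 10% fetal calf serum and 0.1 mg/mL gentamicin at 37 °C, 5% CO2. Cells from exponential cultures were trypsinized and plated at 4.000-20.000 cells/well by line. After 24 h recovery, compounds were added at five log-spaced concentrations (highest 100 μg/mL) for 4 days. Proliferation was read as DNA content with aqueous propidium iodide (7 μg/ml), fluorescence ex 530/em 620 nm. Points were run in triplicate.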
# A498 = test: Growth inhibition of human A498 cells; assay type: functional
# [1] = Cytotoxicity against human 1781L cells after 4 days by modified propidium iodide staining-based fluorescence assay; assay type: functional, cell-based; details: 96 h; how it was run: as §2
# HT-29 = test: Growth inhibition of human HT-29 cells; assay type: functional
# DU-145 [2] = test: Cytotoxicity against human DU145 cells after 4 days by modified propidium iodide staining-based fluorescence assay; assay type: functional, cell-based; details: DU-145, 96 h; how it was run: as §2
# SF-268 = test: Growth inhibition of human SF268 cells; assay type: functional; how it was run: as §1
# U-251 = test: Growth inhibition of human U251 cells; assay type: functional; how it was run: as §1
# T-24 = test: Cytotoxicity against human T24 cells after 4 days by modified propidium iodide staining-based fluorescence assay; assay type: functional, cell-based; details: T-24, 96 h; how it was run: as §2
# LOX IMVI = test: Growth inhibition of human LOXIMVI cells; assay type: functional
# [3] = Cytotoxicity against human RXF 486L cells after 4 days by modified propidium iodide staining-based fluorescence assay; assay type: functional, cell-based; details: 96 h; how it was run: as §2
# TK-10 = test: Growth inhibition of human TK10 cells; assay type: functional; how it was run: as §1
# HCT-116 [4] = test: Cytotoxicity against human HCT116 cells after 4 days by modified propidium iodide staining-based fluorescence assay; assay type: functional, cell-based; details: HCT-116, 96 h; how it was run: as §2
# SK-MEL-5 = test: Growth inhibition of human SK-MEL-5 cells; assay type: functional; how it was run: as §1
# [5] = Cytotoxicity against human LXFA 289L cells after 4 days by modified propidium iodide staining-based fluorescence assay; assay type: functional, cell-based; details: 96 h; how it was run: as §2
# HCT-116 [6] = test: Growth inhibition of human HCT116 cells; assay type: functional
# [7] = Cytotoxicity against human MEXF 462NL cells after 4 days by modified propidium iodide staining-based fluorescence assay; assay type: functional, cell-based; details: 96 h; how it was run: as §2
# MOLT-4 = test: Growth inhibition of human MOLT4 cells; assay type: functional; how it was run: as §1
# OVCAR-5 = test: Growth inhibition of human OVCAR5 cells; assay type: functional; how it was run: as §1
# DU-145 [8] = test: Growth inhibition of human DU145 cells; assay type: functional
# SR = test: Growth inhibition of human SR cells; assay type: functional; how it was run: as §1
# [9] = Cytotoxicity against human PC3M cells after 4 days by modified propidium iodide staining-based fluorescence assay; assay type: functional, cell-based; details: PC-3M, 96 h; how it was run: as §2
# SNB-75 = test: Growth inhibition of human SNB75 cells; assay type: functional; how it was run: as §1
# [10] = Cytotoxicity against human GXF251L cells after 4 days by modified propidium iodide staining-based fluorescence assay; assay type: functional, cell-based; details: GXF 251L, 96 h; how it was run: as §2
# HOP-62 = test: Growth inhibition of human HOP62 cells; assay type: functional
# SF-295 = test: Growth inhibition of human SF295 cells; assay type: functional; how it was run: as §1
# SW-620 = test: Growth inhibition of human SW620 cells; assay type: functional; how it was run: as §1
# [11] = Growth inhibition of human Hs 578T cells; assay type: functional
# [12] = Cytotoxicity against human 1752L cells after 4 days by modified propidium iodide staining-based fluorescence assay; assay type: functional, cell-based; details: 96 h; how it was run: as §2
# [13] = Growth inhibition of human […] cells; assay type: functional; how it was run: as §1
# 786-0 = test: Growth inhibition of human 786-0 cells; assay type: functional
# MCF7 [14] = test: Cytotoxicity against human MCF7 cells after 4 days by modified propidium iodide staining-based fluorescence assay; assay type: functional, cell-based; details: MCF7, 96 h; how it was run: as §2
# PANC-1 = test: Cytotoxicity against human PANC1 cells after 4 days by modified propidium iodide staining-based fluorescence assay; assay type: functional, cell-based; details: PANC-1, 96 h; how it was run: as §2
# M14 = test: Growth inhibition of human M14 cells; assay type: functional
# [15] = Cytotoxicity against human MAXF 401NL cells after 4 days by modified propidium iodide staining-based fluorescence assay; assay type: functional, cell-based; details: 96 h; how it was run: as §2
# [16] = Cytotoxicity against human MEXF 276L cells after 4 days by modified propidium iodide staining-based fluorescence assay; assay type: functional, cell-based; details: MEXF276L, 96 h; how it was run: as §2
# NCI-H226 = test: Growth inhibition of human NCI-H226 cells; assay type: functional; how it was run: as §1
# SF-539 = test: Growth inhibition of human SF539 cells; assay type: functional; how it was run: as §1
# NCI-H460 = test: Growth inhibition of human NCI-H460 cells; assay type: functional; how it was run: as §1
# SN12C = test: Growth inhibition of human SN12C cells; assay type: functional; how it was run: as §1
# HL-60(TB) = test: Growth inhibition of human HL-60(TB) cells; assay type: functional
# How it was run: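 Values come from the NCI in vitro disease-oriented human tumour cell line screen, not from this lab's propidium iodide assay. GI50 is the concentration giving 50% inhibition of net cell growth, also reported as pGI50, the −log of that molar concentration.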
# MCF7 [17] = test: Growth inhibition of human MCF7 cells; assay type: functional; how it was run: as §1
smiles,measurement,setting,value
COc1ccc2c(c1)c(-c1ccc(-c3cn(C)c4ccc(OC)cc34)o1)cn2C,GI50,SK-OV-3,> 100 µM
same,IC50,A549,9.6 µg/mL
same,GI50,A498,> 100 µM
same,IC50,[1],22 µg/mL
same,GI50,HT-29,22 µM
same,IC50,DU-145 [2],> 100 µg/mL
same,GI50,SF-268,9.25 µM
same,GI50,U-251,3.66 µM
same,IC50,T-24,> 100 µg/mL
same,GI50,LOX IMVI,10.4 µM
same,IC50,[3],> 100 µg/mL
same,GI50,TK-10,11 µM
same,IC50,HCT-116 [4],50.4 µg/mL
same,GI50,SK-MEL-5,10.4 µM
same,IC50,[5],> 100 µg/mL
same,GI50,HCT-116 [6],8.8 µM
same,IC50,[7],12.5 µg/mL
same,GI50,MOLT-4,> 100 µM
same,GI50,OVCAR-5,2.79 µM
same,GI50,DU-145 [8],> 100 µM
same,GI50,SR,1.63 µM
same,IC50,[9],4.1 µg/mL
same,GI50,SNB-75,13.6 µM
same,IC50,[10],3.8 µg/mL
same,GI50,HOP-62,> 100 µM
same,GI50,SF-295,13.4 µM
same,GI50,SW-620,4.55 µM
same,GI50,[11],5.11 µM
same,IC50,[12],77.4 µg/mL
same,GI50,[13],2.25 µM
same,GI50,786-0,> 100 µM
same,IC50,MCF7 [14],6.2 µg/mL
same,IC50,PANC-1,6.4 µg/mL
same,GI50,M14,32.9 µM
same,IC50,[15],8.1 µg/mL
same,IC50,[16],3.8 µg/mL
same,GI50,NCI-H226,23.6 µM
same,GI50,SF-539,2.47 µM
same,GI50,NCI-H460,9.89 µM
same,GI50,SN12C,21.6 µM
same,GI50,HL-60(TB),1.98 µM
same,GI50,MCF7 [17],17.3 µM
